We go through ten compounds from PMC10073337 (Biochemistry, 2023).

One data set deals with T1, HhIYD containing FMNox (Haliscomenobacter hydrossis, UniProt F4KU78).
T1 sequence (F4KU78 1-222): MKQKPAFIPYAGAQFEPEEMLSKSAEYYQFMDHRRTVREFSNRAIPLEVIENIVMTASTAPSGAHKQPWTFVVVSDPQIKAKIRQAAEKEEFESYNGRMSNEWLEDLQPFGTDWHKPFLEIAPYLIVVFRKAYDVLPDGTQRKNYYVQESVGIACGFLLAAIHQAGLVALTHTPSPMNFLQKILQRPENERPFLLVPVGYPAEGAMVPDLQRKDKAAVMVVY
In words: Binding affinity to HhIYD containing oxidized FMN. The method, boiled down:
(§1)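 HsIYD (residues 2–31 removed) was expressed as a SUMO fusion and purified by Ni2+ affinity and size exclusion. HhIYD carried a C-terminal His6 tag and was purified by Ni2+ affinity. Ligand was titrated into 3 μM enzyme in 110 mM potassium phosphate pH 7.4, stirred, at 25 °C. Flavin fluorescence (ex 450, em 516 nm) was read 2 min after each addition. Kd was fitted from fractional remaining fluorescence versus total enzyme and ligand.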

Another data set concerns the target T2, HsIYD containing FMNox (Homo sapiens, UniProt Q6PHW0).
T2 sequence (Q6PHW0 with tags, fused parts or gaps): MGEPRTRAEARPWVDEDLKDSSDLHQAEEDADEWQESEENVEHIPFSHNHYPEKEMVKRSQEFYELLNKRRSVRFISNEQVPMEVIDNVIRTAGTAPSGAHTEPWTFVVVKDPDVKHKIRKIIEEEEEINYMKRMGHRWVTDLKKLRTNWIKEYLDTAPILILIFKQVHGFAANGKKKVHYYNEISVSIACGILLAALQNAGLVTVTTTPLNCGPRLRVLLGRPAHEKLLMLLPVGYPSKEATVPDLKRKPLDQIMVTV
In words: Binding affinity to HsIYD containing oxidized FMN. The method, boiled down: as §1

Data set [1] in a line: Estimated phenol pKa and phenolate fraction of substrates. The format is physicochemical. To be noted: assay conditions of pH 7.4, based on estimated pKa.
For data set [2] the following is noted: free in neutral aqueous solution at 25 °C; cited from earlier work.
The target in data set [3] is T3, HsIYD reconstituted with FMN analogues (Homo sapiens, UniProt Q6PHW0).
T3 sequence (Q6PHW0 with tags, fused parts or gaps): T2 sequence (Q6PHW0 with tags, fused parts or gaps)
The class given is biochemical. The following applies: I-Tyr as substrate, HsIYD reconstituted with the cofactor, pH 7.4. The method, boiled down: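 FMN was stripped from column-bound SUMO–HsIYD with 0.6 to 1.5 M guanidinium HCl, then the gradient was reversed. The protein was loaded with 200 μM flavin analogue for 4 h at 4 °C and washed. It was eluted with 250 mM imidazole, the tag was cleaved, and size exclusion followed. Turnover used 70–80 nM enzyme, 100 mM potassium phosphate pH 7.4, 0.5% dithionite and 25 °C, with HPLC product detection.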

The conditions of data set [4]: cited from earlier work.
The next data set deals with T4, HhIYD (Haliscomenobacter hydrossis, UniProt F4KU78).
T4 sequence (F4KU78 1-222): T1 sequence (F4KU78 1-222)
As to the kind of experiment: Competitive inhibition of I-Tyr dehalogenation by HhIYD. The format is biochemical. Put shortly: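 His6-tagged HhIYD (70–80 nM final) was incubated with I-Tyr in 111 mM potassium phosphate pH 7.4 at 25 °C. Dithionite (5% in 5% sodium bicarbonate) was added at one-tenth volume as reductant. Deiodinated product was quantified by reverse-phase C18 HPLC. The test compound was included as a competitive inhibitor, giving Ki against the reduced enzyme.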

For data set [5], the target named is T5, Iodotyrosine deiodinase (Human, HsIYD) (Homo sapiens, UniProt Q6PHW0).
T5 sequence (Q6PHW0 with tags, fused parts or gaps): T2 sequence (Q6PHW0 with tags, fused parts or gaps)
As to the kind of experiment: Catalytic deiodination. The following applies: 100 mM potassium phosphate pH 7.4, 0.5% sodium dithionite. The format is biochemical.

Data set [6] has as its target T6, IYD from Haliscomenobacter hydrossis (HhIYD) (Haliscomenobacter hydrossis, UniProt F4KU78).
T6 sequence (F4KU78 1-222): T1 sequence (F4KU78 1-222)
In words: Catalytic deiodination. The following applies: I-Tyr turnover, pL 7.4, 100 mM potassium phosphate. The class given is biochemical.

SMILES strings stand for the structures. Marks after values point to notes of the source that are not given here.

For the compound `N#Cc1cc(C[C@H](N)C(=O)O)cc(I)c1O` [I-CN-Tyr, 3-cyano-5-iodotyrosine], the figures for the Kd at HhIYD containing FMNox and at HsIYD containing FMNox were 7.3 ± 0.4 µM and 7 ± 0.03 µM, respectively. The “fraction existing in phenolate form” value in data set [1] is on record as 98%.
As to `COc1cc(C[C@H](N)C(=O)O)cc(I)c1O` [I-MeO-Tyr, 3-iodo-5-methoxytyrosine], the Kd (as a rule, the free concentration of one partner at which half of the binding sites on the other are occupied at equilibrium, for simple one-to-one binding) at HhIYD containing FMNox is 4.3 ± 0.4 µM; at HsIYD containing FMNox it was 6.3 ± 0.3 µM.
For the compound `COc1cc2c(cc1C)nc1c(=O)[nH]c(=O)nc-1n2C[C@H](O)[C@H](O)[C@H](O)COP(=O)(O)O` [8-MeO-FMN, 8-methoxy-desmethylFMN], in [2], the redox potential was −260^c mV. For the same compound, in data set [3], the kcat is listed as 9.0 ± 0.3 s^−1 × 10^−2.
With `N[C@@H](Cc1cc(I)c(O)c(I)c1)C(=O)O` [I2-Tyr, diiodotyrosine], the “pKa of the α-ammonium group” value in [4] is on record as 7.8.
For the compound `N[C@@H](Cc1ccc(O)c(F)c1)C(=O)O` [fluorotyrosine, 3-fluorotyrosine], the affinity on HhIYD corresponds to a Ki of 10.7 ± 0.1 µM.
Turning to `Cc1cc2nc3c(=O)[nH]c(=O)nc-3n(C[C@H](O)[C@H](O)[C@H](O)COP(=O)(O)O)c2cc1C` [FMN, Flavin Mononucleotide], the redox potential in data set [2] is listed as −205^d mV. For the same compound, in data set [3], the kcat was determined as 5.2 ± 0.2 s^−1 × 10^−2.
`N[C@@H](Cc1cc(F)c(O)c(I)c1)C(=O)O` [I-F-Tyr, 3-fluoro-5-iodotyrosine]: the Kd on HhIYD containing FMNox is 6.9 ± 0.3 µM; on HsIYD containing FMNox, 0.9 ± 0.1 µM.
`N[C@@H](Cc1ccc(O)c(I)c1)C(=O)O` [I-Tyr, iodotyrosine]: the Km (commonly the substrate concentration at which the rate is half of its maximum) in [5] worked out at 19 ± 3 µM; in [6] (D2O), 12 ± 4 µM; in data set [6] (H2O, 9% glycerol), 13 ± 4 µM; in data set [6] (H2O), 23 ± 4 µM. Besides, the kcat in [5] turned out to be 0.12 ± 0.008 s⁻¹; in [6] (D2O), 0.41 ± 0.05 s⁻¹; in [6] (H2O, 9% glycerol), 0.39 ± 0.05 s⁻¹; in data set [6] (H2O), 0.64 ± 0.08 s⁻¹.
On to `Cc1cc2c(cc1Cl)nc1c(=O)[nH]c(=O)nc-1n2C[C@H](O)[C@H](O)[C@H](O)COP(=O)(O)O` [7-Cl-FMN], for which the redox potential in data set [2] is listed as −128^d mV. For the same compound, in data set [3], the kcat is 3.3 ± 0.2 s^−1 × 10^−2.
For the compound `Cc1cc(C[C@H](N)C(=O)O)cc(I)c1O` [I-Me-Tyr, 3-Iodo-5-methyltyrosine], the Kd at HhIYD containing FMNox is 1.7 ± 0.1 µM; at HsIYD containing FMNox it was 2.6 ± 0.03 µM. Moreover, the “fraction existing in phenolate form” value in data set [1] is 3.4%.
